Data as given in PubChem BioAssay.
Unmarked numbers belong to inactive results. Results filed as inconclusive are left out. The source made the active and inactive calls.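 The calls were made as follows, unless noted: active = growth inhibition above 25% in both replicates, a cutoff set 3 SD above the mean; inconclusive = above 25% in only one replicate; inactive = the rest.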

Assays:
[1] = OD615 S. cerevisiae growth inhibition, permissive medium, pilot counter-assay, permissive growth control for S. cerevisiae lifespan shortening project (AID 705); conditions: OD615, 24 h, at 10 µM, active compounds read high
Summary of the method: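 System: S. cerevisiae with engineered DeaD lifespan system. Medium: SC raffinose/galactose permissive medium. Doses: single compound dose of 10 µM, 0.25% DMSO final. Schedule: 24 h exposure, 30 °C. Measured by: OD615 turbidity read. Read-out: growth inhibition.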

[2] = Restrictive medium S. cerevisiae growth inhibition, OD615, pilot screen of yeast lifespan reduction project, restrictive growth control (AID 706;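 active = growth inhibition above a set limit, 3 SD over mean compound inhibition, in both replicates, cut at about 43% in these data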;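 also: modified DeaD lifespan yeast strain shifted to restrictive glucose medium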); conditions: OD615, 48 h, at 10 µM, active compounds read high
Summary of the method: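 Assay system – genetically modified Saccharomyces cerevisiae, DeaD replicative lifespan assay strain · Medium – CSMM-D glucose medium · Doses – 10 µM compound, 0.25% DMSO · Times – 4 h pre-incubation, 48 h exposure at 30 °C · Signal – optical density at 615 nm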

[3] = viability gain of MRP-1-high H69AR cells under doxorubicin, pilot screen, MRP-1 activator project, CellTiter-Glo, duplicate (AID 807;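 active = viability increase at or above a cutoff of the median across tested compounds plus 3 SD, cut at about 8.5% in these data, passing the limit was not always enough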;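 also: compound pretreatment 18-22 h then 72 h combined with doxorubicin; 0% = doxorubicin alone and 100% = vehicle without doxorubicin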); conditions: H69AR viability with doxorubicin, CellTiter-Glo luminescence; at 10 µM; active compounds read high
[4] = growth suppression of beta-catenin knockout HCT116, pilot screen, human colon tumor cells (AID 823;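 active = cell viability at or below a set limit in both duplicate runs, the limit being the all-compound median minus 4 SD, cut at about 23% in these data, passing the limit was not always enough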;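 also: 0% = wells killed by 20 µM Hyamine and 100% = untreated DMSO cell wells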); conditions: CellTiter-Glo, 60 h, at 10 µM, active compounds read low
[5] = growth suppression of PTEN-deleted HCT116, pilot screen, cell-based, HCT116 clonal line, CellTiter-Glo (AID 824;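 active = viability at or below 27.92% in each of two runs, the all-compound median minus 4 SD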;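 also: 0% = 20 µM Hyamine control and 100% = vehicle cell control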); conditions: 60 h, at 10 µM, active compounds read low
[6] = inhibitors of the yeast RAM network, pilot screen, dse1pr::URA3 reporter, 5-FOA selection (AID 869;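 active = inhibition over a set limit, the all-compound mean plus 3 SD, in both replicate runs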;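 also: 0% = DMSO wells with no growth and 100% = 10 µM 1-NA-PP1 with full growth; RAM network block rescues cells from 5-FOA so hits raise OD615 growth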); conditions: S. cerevisiae dse1pr::URA3 5-FOA growth, OD615, 2 d; at 10 µM; active compounds read high; strain carries analog-sensitive mutant Cbk1 kinase
[7] = RAM signaling pathway blockade in yeast – S. cerevisiae, Pdr1DBD-CYC8 efflux-inhibited sensitized strain, primary screen (AID 1298;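 active = RAM network inhibition above 8.4% in each of two replicates, 3 SD over the compound average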;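 also: 0% = DMSO untreated cells without growth and 100% = 10 µM 1-NA-PP1 full growth; higher means more yeast growth rescued from 5-FOA killing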); conditions: S. cerevisiae cbk1-as DSE1-URA3 strain, 5-FOA growth OD615, 2 d; at 50 µM; active compounds read high

SMILES	growth inhibition [1] [%]	growth inhibition [2]	viability increase [3] [%]	viability [4]	viability [5]	inhibition [6] [%]	RAM network inhibition [7] [%]
Cc1cccc(NC(=O)C2C(C(=O)O)C3C=CC2C32CC2)c1C (configuration not stated)	-2.43	-9.19%	-1.67	95.2%	93.5%	1.42	-0.78
Cc1ccc(N2CC(C(=O)Nc3cccc(F)c3)CC2=O)cc1 (configuration not stated)	-13.3	-5.71%	0.09	90.6%	103%	-0.185	8.04
COC(=O)c1[nH]c2cc(OC)ccc2c1NC(=O)c1ccc2c(c1)OCO2	-9.79	-13.4%	-3.43	79.6%	81.2%	1.74	1.04
COc1ccc(-c2nnc(NC(=O)c3ccccc3C)o2)cc1	-8.78	-11.7%	-2.73	27.6%	25.3% (active)	1.86	0.11
CCOC(=O)Cc1nnc(NC(=O)CSc2nncn2C)s1	-1.1	7.44%	-0.06	98.5%	94.5%	1.5	2.87
COC(=O)C1=C(C)N(C)C(=O)NC1c1ccc(C)cc1 (configuration not stated)	0.9	-13.4%	0.2	105%	101%	2.69	-0.17
O=C(O)CC12CSc3[nH]c(=O)sc3C1c1ccccc1OC2=O (configuration not stated)	3.48	-0.005%	-2.73	101%	95%	1.14	-0.11
CN(C)c1ccnc2sc(C(=O)NCc3ccccc3)c(N)c12	-17.2	17.5%	-2.17	81.3%	78.7%	2.11	1.39
COc1cccc(-c2csc(NC(=O)C3CC3)n2)c1	1.37	13.5%	4.92	96.6%	91.5%	-0.98	1.49
CCOC(=O)C1CCN(C(=O)c2oc3ccc(S(=O)(=O)N4CCCCCC4)cc3c2C)CC1	0.58	-20.9%	-3.23	72.8%	78.9%	1.73	0.3
O=C(c1ccccc1)c1ccc2nc(N3CCCCC3)c3nncn3c2c1	12.4	57.7% (active)	-3.48	45.4%	56.4%	2.53	4.08
O=C(c1ccccc1S(=O)(=O)NCc1ccccc1)N1CCCC1	-12	-20.3%	-0.09	110%	98%	1.66	3.93
CCN1CCN(C(=O)C2CCN(S(=O)(=O)c3cccc4cccnc34)CC2)CC1	-6.23	2.11%	-0.43	108%	96.3%	2.33	0.98
COc1ccc(-n2c(Cn3c(=O)sc4ccccc43)nnc2SCC(=O)N2CCCC2)cc1	-1.82	17.8%	0.25	104%	102%	1.5	3.39
COc1ccc(-n2nnnc2S(=O)(=O)CC(=O)N2CCCCC2)cc1	-2.05	6.43%	-9.59	1.47% (active)	2.74% (active)	0.75	-0.17
O=C(CCCOc1ccccc1)NCC1CCCO1 (configuration not stated)	-3.87	-6.75%	-2.68	96.5%	91.5%	4.06	0.83
CCc1nnc(NC(=O)C2CCCCC2)s1	5.8	14.7%	1.12	109%	106%	0.455	1.04
COc1ccc(Nc2nc(N)nc(CN3CCc4ccccc4C3)n2)cc1	-5.29	-14.9%	-5.38	44.7%	48.4%	0.725	4.84

SMILES	growth inhibition [1] [%]	growth inhibition [2]	viability increase [3] [%]	viability [4]	viability [5]	inhibition [6] [%]	RAM network inhibition [7] [%]
CCOC(=O)c1c(C)n(C)c2cc(Br)c(C(=O)OC)cc12	8.75	-4.36%	-3.53	97%	96.3%	1.99	7.11
O=C(CSc1nnc(Cc2cc(=O)[nH]c(=O)[nH]2)n1-c1ccccc1)N1CCCCC1	-4.77	5.95%	-2.54	99.7%	90.4%	1.02	-2.08
CCc1ccc2c(c1)C(NC(C)=O)C(=O)N2CC (configuration not stated)	-11.8	-3%	-0.55	78.5%	86%	0.73	0.8
COc1ccc(-c2nc(CS(=O)CC(=O)NCc3ccco3)c(C)o2)cc1OC (configuration not stated)	1.38	-5.82%	-4.57	83.4%	84.6%	0.205	4.18
Cc1ccc2cc(CCNC(=O)C(C)(C)C)c(=O)[nH]c2c1	-5.49	-13.2%	0.4	105%	97.5%	0.125	3.53
O=C1CCc2cc(S(=O)(=O)N3CCCC3C(=O)N3CCN(c4ccccc4)CC3)ccc2N1 (configuration not stated)	-10.3	-12.1%	-3.91	105%	85%	3.67	4.76
Cc1csc(NC(=O)CSc2nnc(Cn3c(=O)sc4ccccc43)n2-c2ccccc2)n1	0.38	15.3%	-1.37	96%	96.8%	2.42	6.99
COc1ccc(NC(=O)C(c2ccccc2)N(C)C(=O)c2cnccn2)cc1 (configuration not stated)	-4.62	-12.6%	-1.52	99.2%	90.8%	0.88	0.05
CCN(C(=O)CSc1nnnn1-c1cc(C)ccc1OC)C1CCS(=O)(=O)C1 (configuration not stated)	-6.25	4.34%	-1.65	99%	94.6%	1.56	-1.67
CS(=O)(=O)N1Cc2ccccc2CC1C(=O)Nc1ccccc1C(N)=O (configuration not stated)	-2.29	-1.52%	-1.04	108%	97%	3.26	7.36
Cc1ccc(C)c(NC(=O)CSc2nc3c(c(=O)n2C)SC(C)C3)c1 (configuration not stated)	-3.99	-8.3%	-3.24	83.2%	90.8%	0.5	3.86
O=C(NCN1CCc2ccccc2C1)c1cnccn1	-18.3	-15.1%	-3.49	96.3%	96.6%	3.92	5.24
COc1ccc2c(c1)[nH]c1c(N3CCN(Cc4ccc5c(c4)OCO5)CC3)ncnc12	-15.7	-18.4%	-5.9	11.9% (active)	23.1% (active)	2.08	5.66
CC(C)N(CCc1ccncc1)C(=O)Nc1ccc(F)cc1	0.1	-7.37%	-2.27	102%	96.8%	1.21	5.33
CCOC(=O)CN1CC23C=CC(O2)C(C(=O)O)C3C1=O (configuration not stated)	2.83	-3.85%	0.14	103%	107%	0.73	4
COc1cc2c(cc1OC)C(C(=O)NC1CC1)C1c3ccccc3CCN1C2=O (configuration not stated)	-17.8	-13.4%	-1.28	95.8%	97.3%	0.58	0.1
CCN(CC)CCNC(=O)Cn1nc(Cc2cccnc2)c2ccccc2c1=O	-3.85	-2.59%	-0.86	95.7%	97.7%	-0.35	1.23
N#Cc1cn(CC(=O)NCC2CCCO2)c2ccccc12 (configuration not stated)	1.68	-3%	-1.75	93.1%	91.4%	1.1	5.31
